Bounds are passed on as bounds.

Test [1] has as its target T1, Alpha-2B adrenergic receptor (Homo sapiens, UniProt P18089).
T1 sequence (P18089 whole entry): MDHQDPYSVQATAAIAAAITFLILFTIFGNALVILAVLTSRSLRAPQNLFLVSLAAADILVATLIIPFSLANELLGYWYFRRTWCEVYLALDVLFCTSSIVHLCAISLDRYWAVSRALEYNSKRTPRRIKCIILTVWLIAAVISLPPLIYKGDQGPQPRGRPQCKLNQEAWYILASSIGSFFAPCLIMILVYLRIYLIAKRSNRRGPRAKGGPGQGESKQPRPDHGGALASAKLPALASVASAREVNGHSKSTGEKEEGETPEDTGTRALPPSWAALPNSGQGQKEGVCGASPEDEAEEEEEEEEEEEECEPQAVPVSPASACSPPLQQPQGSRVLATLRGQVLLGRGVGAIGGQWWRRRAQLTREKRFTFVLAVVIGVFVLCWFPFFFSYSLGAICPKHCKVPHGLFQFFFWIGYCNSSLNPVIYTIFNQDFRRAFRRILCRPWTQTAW
The test is described as follows: Binding affinity at human Alpha-2B adrenergic receptor in CHO cells by [3H]rauwolscine (1 nM) displacement. Format: cell-based.

For test [2], the system named is Rattus norvegicus. The test is described as follows: Inhibition of Xylazine (15 mg/kg i.v.) induced loss of righting reflex in rats following i.v. administration. Format: functional. On the set-up: unit not given here.
Test [3] addresses T2, Alpha-2A adrenergic receptor (Homo sapiens, UniProt P08913).
T2 sequence (P08913 whole entry): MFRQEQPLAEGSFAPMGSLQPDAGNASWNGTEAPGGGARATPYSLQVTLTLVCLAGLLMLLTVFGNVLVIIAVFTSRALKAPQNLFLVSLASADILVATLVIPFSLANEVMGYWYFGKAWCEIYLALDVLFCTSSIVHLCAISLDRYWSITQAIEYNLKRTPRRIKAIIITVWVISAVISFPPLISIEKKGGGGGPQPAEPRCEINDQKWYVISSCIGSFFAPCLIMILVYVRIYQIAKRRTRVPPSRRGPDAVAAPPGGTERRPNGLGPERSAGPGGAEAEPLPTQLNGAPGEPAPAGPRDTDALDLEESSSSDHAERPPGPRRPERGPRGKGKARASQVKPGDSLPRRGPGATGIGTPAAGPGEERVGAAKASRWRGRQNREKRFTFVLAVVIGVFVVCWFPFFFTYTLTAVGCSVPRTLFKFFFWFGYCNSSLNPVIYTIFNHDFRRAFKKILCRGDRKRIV
The test is described as follows: Binding affinity at human Alpha-2A adrenergic receptor in CHO cells by [3H]rauwolscine (1 nM) displacement. Format: cell-based. Put shortly: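 Membranes from CHO cells stably expressing the human receptor, with 1 nM [3H]rauwolscine as radioligand. Nonspecific binding was defined with 1 μM oxymethazoline. Compounds were tested over 10^-5 to 10^-11. Inhibition curves were fitted as sigmoids by non-linear regression using polynomials, and pIC50 (−log IC50) was read from the curves.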

Test [4] deals with Rattus norvegicus. The test is described as follows: Inhibition of clonidine (0.04 mg/kg) induced anti diarrhoeal effects in rats following s.c. administration. Details: unit not given here. Format: functional.
Test [5] addresses T3, Alpha-2C adrenergic receptor (Homo sapiens, UniProt P18825).
T3 sequence (P18825 whole entry): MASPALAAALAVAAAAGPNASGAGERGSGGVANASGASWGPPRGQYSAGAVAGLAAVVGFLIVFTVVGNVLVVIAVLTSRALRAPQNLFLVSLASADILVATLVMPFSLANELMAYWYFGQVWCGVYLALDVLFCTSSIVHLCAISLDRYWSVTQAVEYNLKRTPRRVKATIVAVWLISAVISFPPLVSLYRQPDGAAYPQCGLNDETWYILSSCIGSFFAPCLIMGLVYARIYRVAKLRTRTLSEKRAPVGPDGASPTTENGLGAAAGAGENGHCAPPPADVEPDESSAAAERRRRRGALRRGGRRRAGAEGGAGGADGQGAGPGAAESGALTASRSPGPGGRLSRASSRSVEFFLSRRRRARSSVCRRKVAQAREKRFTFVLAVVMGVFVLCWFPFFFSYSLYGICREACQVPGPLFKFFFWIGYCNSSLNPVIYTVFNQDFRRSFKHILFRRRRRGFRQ
The test is described as follows: biochemical. The test is classed as cell-based, CHO.

The target of test [6] is T4, Alpha-1A adrenergic receptor (Homo sapiens, UniProt P35348).
T4 sequence (P35348 whole entry): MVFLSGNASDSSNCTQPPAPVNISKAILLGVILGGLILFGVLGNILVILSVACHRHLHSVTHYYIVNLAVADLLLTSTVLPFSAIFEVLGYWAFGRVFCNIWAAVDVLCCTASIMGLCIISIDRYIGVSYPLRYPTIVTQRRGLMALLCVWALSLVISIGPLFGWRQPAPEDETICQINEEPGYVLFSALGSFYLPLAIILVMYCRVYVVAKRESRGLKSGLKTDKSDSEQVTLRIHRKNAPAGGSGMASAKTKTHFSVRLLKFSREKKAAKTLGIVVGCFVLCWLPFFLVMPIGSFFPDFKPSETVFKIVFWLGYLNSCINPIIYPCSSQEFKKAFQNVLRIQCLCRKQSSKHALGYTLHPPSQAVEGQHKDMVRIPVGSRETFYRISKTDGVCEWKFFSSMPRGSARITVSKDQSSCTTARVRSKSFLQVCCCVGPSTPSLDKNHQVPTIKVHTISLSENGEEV
The test is described as follows: Binding affinity at human Alpha-1A adrenergic receptor in CHO cells uby [3H]prazosin (0.25 nM) displacement. Format: cell-based.

For the compound `Cc1nc2ccccn2c(=O)c1CCN1CCc2sc3ccccc3c2C1`, the IC50 was 11.5 nM in test [1], 1.74 nM in test [3], 14.1 nM in test [5] and 214 nM in test [6]. For the same compound, the Activity in test [2] was 2.5; in test [4] it was 10.
For the compound `Cc1ccc2nc(C)c(CCN3CCc4oc5ccccc5c4C3)c(=O)n2c1`, the IC50 is 1.55 nM in test [1], 0.347 nM in test [3], 1.29 nM in test [5] and 288 nM in test [6]. Moreover, the Activity in test [2] is reported as 0.16; in test [4], 0.63.
As to `COc1cc2nc(C)c(CCN3CCc4oc5ccccc5c4C3)c(=O)n2cc1OC`, the IC50 in test [1] is 195 nM; in test [3] it was 3.55 nM; in test [5] it was 57.5 nM; in test [6], 5250 nM. For the same compound, the Activity is over 10 in test [2] and over 0.63 in test [4].
Regarding `Cc1nc2c(C)cccn2c(=O)c1CCN1CCc2oc3ccccc3c2C1`, the IC50 in test [1] was 2.14 nM; in test [3] it was 0.603 nM; in test [5], 1.32 nM; in test [6], 692 nM. The Activity in test [2] was 10; in test [4], 2.5.
On to `Cc1nc2ccccn2c(=O)c1CCCN1CCc2oc3ccccc3c2C1`, for which the IC50 in test [1] is 10.7 nM; in test [3], 10.2 nM; in test [5], 6.61 nM; in test [6], 813 nM. In addition, the values for the Activity in test [2] and in test [4] were over 10 and over 2.5, respectively.
For the compound `Cc1ccn2c(=O)c(CCN3CCc4oc5ccccc5c4C3)c(C)nc2c1`, the IC50 in test [1] was 2.57 nM; in test [3], 0.447 nM; in test [5], 1.2 nM; in test [6], 112 nM. Moreover, the Activity in test [2] was found to be 0.63; in test [4], 2.5.
In the case of `Cc1nc2cccc(C)n2c(=O)c1CCN1CCc2oc3ccccc3c2C1`, the IC50 in test [1] is 1.48 nM; in test [3], 0.288 nM; in test [5], 1.07 nM; in test [6], 398 nM. The Activity amounted to 0.63 in test [2] and 2.5 in test [4].
Consider `c1ccc2c(c1)OCC(C1=NCCN1)O2` (stereo not drawn) [IDAZOXAN], for which the Activity in test [2] and in test [4] was 0.63 throughout.
Regarding `Cc1nc2ccccn2c(=O)c1CCN1CCc2oc3ccccc3c2C1` [LUSAPERIDONE], the IC50 was 2.57 nM in test [1], 0.55 nM in test [3], 1.7 nM in test [5] and 347 nM in test [6]. Besides, the results for the Activity in test [2] and in test [4] were 0.04 and 0.31, respectively.
On to `Cc1nc2c(O)cccn2c(=O)c1CCN1CCc2oc3ccccc3c2C1`, for which the half-inhibitory concentration (IC50) was 1.74 nM in test [1], 0.692 nM in test [3], 1.62 nM in test [5] and 245 nM in test [6]. The Activity in test [2] was 5; in test [4], 2.5.
Take `Cc1nc2ccc(Cl)cn2c(=O)c1CCN1CCc2oc3ccccc3c2C1`: the IC50 in test [1] is 0.955 nM; in test [3], 0.214 nM; in test [5], 0.724 nM; in test [6], 724 nM. The values for the Activity in test [2] and in test [4] were 0.04 and 0.63, respectively.
In the case of `Cc1nc2ccccn2c(=O)c1CCN1CCc2oc3c(Cl)cccc3c2C1`, the IC50 is 4.37 nM in test [1], 0.891 nM in test [3], 2.24 nM in test [5] and 282 nM in test [6]. Also, the figures for the Activity in test [2] and in test [4] were 2.5 and 0.63, respectively.
On to `Cc1nc2c(Cl)cc(Cl)cn2c(=O)c1CCN1CCc2oc3ccccc3c2C1`, for which the figures for the Activity in test [2] and in test [4] were over 10 and over 2.5, respectively. Also, the IC50 in test [3] was 0.589 nM; in test [6] it was 2570 nM.
As to `O=c1c(CCN2CCc3oc4ccccc4c3C2)c(Cc2ccccc2)nc2ccccn12`, the IC50 was 4.17 nM in test [1], 2.19 nM in test [3], 2.69 nM in test [5] and 204 nM in test [6]. Moreover, the figures for the Activity in test [2] and in test [4] were over 10 and over 2.5, respectively.
With `Cc1nc2ccc(I)cn2c(=O)c1CCN1CCc2oc3ccccc3c2C1`, the concentration for half-maximal inhibition (IC50) was 2.09 nM in test [1], 0.24 nM in test [3], 0.617 nM in test [5] and 479 nM in test [6]. For the same compound, the figures for the Activity in test [2] and in test [4] were 10 and over 2.5, respectively.
Take `COc1cccn2c(=O)c(CCN3CCc4oc5ccccc5c4C3)c(C)nc12`: the IC50 was 2.04 nM in test [1], 0.295 nM in test [3], 0.708 nM in test [5] and 115 nM in test [6]. Further, the Activity in test [2] and in test [4] was 0.63 each time.
For the compound `Cc1nc2ccc(Br)cn2c(=O)c1CCN1CCc2oc3ccccc3c2C1`, the IC50 in test [1] was 1.35 nM; in test [3], 0.355 nM; in test [5] it was 0.692 nM; in test [6], 891 nM. The Activity in test [2] was 0.16; in test [4], 2.5.
With `CN1CCN2c3ncccc3Cc3ccccc3C2C1` (stereo not drawn) [MIRTAZAPINE], the Activity is 2.5 in test [2] and over 10 in test [4]. Further, the IC50 in test [5] was 200 nM.
Take `Cc1nc2c(Cl)cc(C(F)(F)F)cn2c(=O)c1CCN1CCc2oc3ccccc3c2C1`: the 50% inhibitory concentration (IC50) is 1.95 nM in test [1], 1.17 nM in test [3] and 5890 nM in test [6].
Regarding `Cc1nc2ccccn2c(=O)c1CCN1CCc2oc3ccc(Cl)cc3c2C1`, the IC50 is 79.4 nM in test [1], 3.89 nM in test [3] and 27.5 nM in test [5]. Also, the figures for the Activity in test [2] and in test [4] were 10 and over 2.5, respectively.
As for `Cc1cc(C)n2c(=O)c(CCN3CCc4oc5ccccc5c4C3)c(C)nc2c1`, the IC50 in test [1] was 2.63 nM; in test [3] it was 0.339 nM; in test [5], 0.851 nM; in test [6], 240 nM. Also, the values for the Activity in test [2] and in test [4] were over 10 and over 2.5, respectively.

The values above are taken from ChEMBL document CHEMBL1132860 (Bioorg Med Chem Lett, 2000).
